Laboratory results as given in ChEMBL document CHEMBL3612030 (Eur J Med Chem, 2015).
Calls of active or inactive are those of the source. No cut-off for these calls is given here.

Tests used:
[1] = molecular target: T1, Polyunsaturated fatty acid 5-lipoxygenase (Homo sapiens, UniProt P09917); test: Inhibition of human 5-LOX expressed in Escherichia coli Bl21 (DE3) assessed as reduction in LTB4 and 5-H(P)ETE) formation pre-incubated for 10 mins before arachidonic acid substrate addition by RP-HPLC method
T1 sequence (P09917 whole entry): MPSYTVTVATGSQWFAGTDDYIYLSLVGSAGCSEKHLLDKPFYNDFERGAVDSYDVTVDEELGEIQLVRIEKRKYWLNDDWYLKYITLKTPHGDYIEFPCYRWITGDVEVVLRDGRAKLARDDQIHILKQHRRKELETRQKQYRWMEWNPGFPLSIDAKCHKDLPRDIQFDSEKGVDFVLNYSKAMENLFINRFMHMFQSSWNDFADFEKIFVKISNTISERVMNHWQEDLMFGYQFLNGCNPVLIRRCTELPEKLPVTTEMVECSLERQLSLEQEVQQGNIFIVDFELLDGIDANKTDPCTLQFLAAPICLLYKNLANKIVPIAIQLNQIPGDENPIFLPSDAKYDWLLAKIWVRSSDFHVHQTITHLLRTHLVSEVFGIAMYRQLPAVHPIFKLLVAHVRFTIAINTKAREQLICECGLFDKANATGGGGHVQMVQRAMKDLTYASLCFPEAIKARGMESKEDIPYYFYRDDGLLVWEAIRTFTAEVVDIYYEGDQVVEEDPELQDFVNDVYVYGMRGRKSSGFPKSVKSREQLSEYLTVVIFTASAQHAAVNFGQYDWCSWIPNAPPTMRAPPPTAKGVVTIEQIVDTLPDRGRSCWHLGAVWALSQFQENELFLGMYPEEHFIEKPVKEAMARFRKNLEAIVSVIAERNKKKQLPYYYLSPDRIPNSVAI
Procedure, shortened: (§1)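 Human 5-LO expressed from pT3-5LO in E. coli BL21(DE3) and semi-purified on ATP-agarose. Diluted in PBS with 1 mM EDTA and 1 mM ATP, pre-incubated with compound 10 min at 4 °C, then warmed 30 s at 37 °C. Reaction started with 2 mM CaCl2 plus 20 µM arachidonic acid, run 10 min at 37 °C and stopped with ice-cold methanol. All-trans LTB4 isomers and 5-H(P)ETE measured by RP-HPLC. 3–4 independent experiments.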

[2] = molecular target: T1, Polyunsaturated fatty acid 5-lipoxygenase; test: Inhibition of 5-LOX in human neutrophils assessed as reduction in LTB4 and 5-H(P)ETE) formation pre-incubated for 15 mins before A23187 and arachidonic acid substrate addition by RP-HPLC method
Procedure, shortened: (§2)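 Freshly isolated neutrophils (1 × 10^7/mL) pre-incubated with compound for 15 min at 37 °C. LTB4, its all-trans isomers and 5-H(P)ETE extracted and quantified by HPLC; cysteinyl-LTs and LTB4 oxidation products not measured. Mean ± S.E.M. of 3–4 independent experiments.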

[3] = molecular target: T2, Polyunsaturated fatty acid 5-lipoxygenase (Homo sapiens) (UniProt P09917); test: Inhibition of human 5-LOX expressed in HEK293 cells co-expressing FLAP assessed as reduction in LTB4 and 5-H(P)ETE) formation at 1 uM pre-incubated for 10 mins before arachidonic acid substrate addition by RP-HPLC method; assay type: cell-based
T2 sequence (whole entry): T1 sequence (P09917 whole entry)
Procedure, shortened: (§3)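 Stably transfected HEK 293 cells expressing 5-LO alone or 5-LO plus FLAP, 1 × 10^6 cells in 1 mL PBS with 0.1% glucose and 1 mM CaCl2. Pre-incubated with compound 10 min at 37 °C, then stimulated with 2.5 µM A23187 plus 2 µM arachidonic acid for 10 min at 37 °C. Stopped with methanol; all-trans LTB4 isomers and 5-H(P)ETE extracted and measured by HPLC.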

[4] = molecular target: T2, Polyunsaturated fatty acid 5-lipoxygenase (Homo sapiens); test: Inhibition of human 5-LOX expressed in HEK293 cells without FLAP expression assessed as reduction in LTB4 and 5-H(P)ETE) formation at 1 uM pre-incubated for 10 mins before arachidonic acid substrate addition by RP-HPLC method; assay type: cell-based; procedure, shortened: as §3
U-937 = test: Cytotoxicity against human U937 cells assessed as reduction in viability incubated for 24 hrs by MTT assay; assay type: cell-based; details: U-937, 24 h
Procedure, shortened: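 U937 cells grown in RPMI 1640 with 10% FBS, […] and penicillin/streptomycin at 37 °C under 5% CO2. Seeded at 1 × 10^6/mL and exposed to 3 concentrations for 24 h. MTT added at one-tenth culture volume for 4 h, then acidic isopropanol. Read at 570 nm minus 630-690 nm background. Untreated cells (RPMI + DMSO) = 100% viability. EC50 = concentration halving MTT reduction. 3–4 independent experiments, mean ± S.E.M.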

[5] = molecular target: T2, Polyunsaturated fatty acid 5-lipoxygenase (Homo sapiens); test: Inhibition of human 5-LOX expressed in Escherichia coli Bl21 (DE3) assessed as remaining enzyme activity by measuring LTB4 and 5-H(P)ETE) formation at 10 uM pre-incubated for 10 mins before arachidonic acid substrate addition by RP-HPLC method; procedure, shortened: as §1
[6] = molecular target: T2, Polyunsaturated fatty acid 5-lipoxygenase (Homo sapiens); test: Inhibition of 5-LOX in human neutrophils assessed as remaining enzyme activity by measuring LTB4 and 5-H(P)ETE) formation at 10 uM pre-incubated for 15 mins before A23187 and arachidonic acid substrate addition by RP-HPLC method
Procedure, shortened: as §2, with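 “°C. Stimulated with 2.5 µM A23187 plus 20 µM arachidonic acid for 10 min at 37 °C, then stopped with methanol.” for “°C.”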

Compound | IC50 [1] | IC50 [2] | inhibition [3] | inhibition [4] | Activity [5] | Activity [6] | EC50 (U-937)
CC(=O)Oc1ccc(/C=C/C(=O)OCCCn2cc(CCOC(=O)/C=C/c3ccc(OC(C)=O)c(OC(C)=O)c3)nn2)cc1OC(C)=O | > 10 µM | 0.6 µM | Active | Active | – | – | 9.6 µM
CC(=O)Oc1ccc(/C=C/C(=O)OCCc2cn(CCCOC(=O)C3(C)CCc4c(C)c(OC(C)=O)c(C)c(C)c4O3)nn2)cc1OC(C)=O (configuration not stated) | > 10 µM | 0.16 µM | Active | Active | – | – | 10.1 µM
CC(=O)Oc1c(C)c(C)c2c(c1C)CCC(C)(C(=O)OCCCN=[N+]=[N-])O2 (configuration not stated) | > 10 µM | 2.6 µM | – | – | – | – | –
CC(=O)Oc1ccc(/C=C/C(=O)OCCCn2cc(CCO)nn2)cc1OC(C)=O | 7.6 µM | > 10 µM | – | – | – | – | –
O=C(/C=C/c1ccc(F)c(F)c1)OCCc1cn(CCCO)nn1 | > 10 µM | > 10 µM | – | – | 90.3% | 101% | 5.1 µM
CC(=O)Oc1ccc(/C=C/C(=O)OCCCCc2cn(CCCO)nn2)cc1OC(C)=O | 7.6 µM | 6.1 µM | – | – | – | – | –
CC(=O)Oc1ccc(/C=C/C(=O)OCCCCCCCCc2cn(CCCO)nn2)cc1OC(C)=O | 3.2 µM | 0.2 µM | – | – | – | – | 10.2 µM
C#CCCOC(=O)/C=C/c1ccc(F)c(F)c1 | > 10 µM | > 10 µM | – | – | 52.6% | 88.2% | –
O=C(O)/C=C/c1ccc(O)c(O)c1 [CAFFEIC ACID] | – | – | – | – | – | – | 9.9 µM

Continued, in another order:

IC50 [1] | IC50 [2] | inhibition [3] | inhibition [4] | Activity [5] | Activity [6] | Compound | EC50 (U-937)
> 10 µM | 0.92 µM | – | – | – | – | C#CCCCCOC(=O)/C=C/c1ccc(OC(C)=O)c(OC(C)=O)c1 | –
> 10 µM | 0.18 µM | – | – | – | – | C#CCCCCCCCCOC(=O)/C=C/c1ccc(OC(C)=O)c(OC(C)=O)c1 | –
> 10 µM | > 10 µM | – | – | 53.6% | 104% | CC(=O)Oc1ccc(/C=C/C(=O)NCCc2cn(CCCO)nn2)cc1OC(C)=O | 10.3 µM
> 10 µM | 8.23 µM | – | – | – | – | C#CCCNC(=O)/C=C/c1ccc(OC(C)=O)c(OC(C)=O)c1 | –
> 10 µM | > 10 µM | – | – | 90.3% | 84.7% | CC(=O)Oc1ccc(/C=C/C(=O)O)cc1OC(C)=O | –
> 10 µM | 0.47 µM | – | – | – | – | C#CCCCCCOC(=O)/C=C/c1ccc(OC(C)=O)c(OC(C)=O)c1 | –
> 10 µM | 1.3 µM | – | – | – | – | CC(=O)Oc1ccc(/C=C/C(=O)OCCCN=[N+]=[N-])cc1OC(C)=O | –
> 10 µM | 1.8 µM | – | Active | – | – | C#CCCOC(=O)/C=C/c1ccc(OC(C)=O)c(OC(C)=O)c1 | 9.8 µM
